# Source: ChEMBL document CHEMBL4152368, “Novel 4-(2-pyrimidinylamino)benzamide derivatives as potent hedgehog signaling pathway inhibitors” (Bioorg Med Chem, 2018)
# What was measured:
# [1] = Inhibition of Hedgehog signaling pathway in mouse NIH/3T3 cells assessed as reduction in Sonic hedgehog-induced Gli luciferase activity after 48 hrs by Dual-luciferase reporter gene assay; type: cell-based; conditions: NIH3T3, 48 h
# Method in brief: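 NIH3T3 cells stably carrying a Gli-luciferase reporter were grown in DMEM/10% FBS with 1 μg/mL puromycin. They were seeded at 2×10⁴ cells/well and cultured overnight at 37 °C, 5% CO₂. Compounds were added as 8-point serial dilutions (0.05–300 nM) in 0.5% FBS with 0.7 μg/mL Sonic Hh agonist, n = 4 wells, for 48 h. Controls were 0.1% DMSO with or without Shh. Read-out was the Firefly/Renilla luciferase ratio.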
# [2] = Half life in Sprague-Dawley rat at 1 mg/kg, iv by LC/MS/MS analysis; type: ADME, organism-based; conditions: in vivo
# Method in brief: (§1)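 Male SD rats (3; 180–240 g) received a single 1 mg/kg iv dose at a dosing volume of 5 mL/kg. Blood was sampled at 2, 5, 15 and 30 min and at 1, 2, 4, 6, 8, 10 and 24 h, then centrifuged for 5 min at 4 °C. Plasma underwent protein precipitation and LC/MS/MS in SRM mode with an internal standard. Parameters were derived by noncompartmental analysis.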
# [3] = Apparent volume of distribution in Sprague-Dawley rat at 1 mg/kg, iv by LC/MS/MS analysis; type: ADME, organism-based; conditions: in vivo, read-out: Vz; method in brief: as §1
# [4] = Cmax in Sprague-Dawley rat at 1 mg/kg, iv by LC/MS/MS analysis; type: ADME, organism-based; parameters: dose 1 mg/kg, route intravenous; conditions: in vivo; method in brief: as §1
# [5] = Clearance in Sprague-Dawley rat at 1 mg/kg, iv by LC/MS/MS analysis; type: ADME, organism-based; conditions: in vivo; method in brief: as §1
# [6] = AUC in Sprague-Dawley rat at 1 mg/kg, iv by LC/MS/MS analysis; type: ADME, organism-based; conditions: in vivo; method in brief: as §1
SMILES,IC50 [1] [nM],half-life [2] [min],Vd [3] [L/kg],Cmax [4] [ng/mL],clearance [5] [mL/min/kg],AUC [6] [ng·h/mL]
Cc1ccc(CN2CCCC2)cc1NC(=O)c1ccc(Nc2ncc(C)c(-n3ccnc3)n2)cc1,21.1,–,–,–,–,–
Cc1ccc(CN2CCCCC2)cc1NC(=O)c1ccc(Nc2ncc(C)c(-c3ccccc3)n2)cc1,1.94,–,–,–,–,–
Cc1ccc(CN2CCN(C)CC2)cc1NC(=O)c1ccc(Nc2ncc(C)c(-c3ccccn3)n2)cc1,7.37,–,–,–,–,–
Cc1ccc(OCCCN2CCOCC2)cc1NC(=O)c1ccc(Nc2ncc(C)c(-c3ccc(OC(F)(F)F)cc3)n2)cc1,2.14,–,–,–,–,–
Cc1ccc(OCCN(C)C)cc1NC(=O)c1ccc(Nc2ncc(C)c(-c3ccc(OC(F)(F)F)cc3)n2)cc1,1.07,–,–,–,–,–
CCN(CC)CCCNC(=O)c1ccc(C)c(NC(=O)c2ccc(Nc3ncc(C)c(-c4ccc(OC(F)(F)F)cc4)n3)cc2)c1,0.62,–,–,–,–,–
CCc1cnc(Nc2ccc(C(=O)Nc3cc(CN4CCN(C)CC4)ccc3C)cc2)nc1-c1ccc(OC(F)(F)F)cc1,2.21,–,–,–,–,–
Cc1ccc(OCCN2CCOCC2)cc1NC(=O)c1ccc(Nc2ncc(C)c(-c3ccccc3)n2)cc1,4.28,86.4,2.75,863,21.5,787
Cc1ccc(CN2CCOCC2)cc1NC(=O)c1ccc(Nc2nccc(-c3cccnc3)n2)cc1,29,15,0.7,2520,33.6,521
Cc1ccc(CN2CCOCC2)cc1NC(=O)c1ccc(Nc2ncc(C)c(-c3ccccn3)n2)cc1,1.89,50.4,0.888,1540,12.3,1370
Cc1ccc(OCCN2CCOCC2)cc1NC(=O)c1ccc(Nc2ncc(C)c(-c3ccc(OC(F)(F)F)cc3)n2)cc1,2.45,–,–,–,–,–
Cc1ccc(CN2CCN(C)CC2)cc1NC(=O)c1ccc(Nc2ncc(C3CC3)c(-c3ccc(OC(F)(F)F)cc3)n2)cc1,1.54,–,–,–,–,–
